In brackets after ≈: the same amount, converted by molar mass.
How the values were obtained:
[1] = test system: A549; test: In vitro growth inhibition of A549, lung carcinoma; format: functional, cell-based; details: Homo sapiens
Method in brief: (§1)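 Human tumor lines screened in-house: KB, A549, MCF-7, CAKI-1 and SK-MEL-2. Read-out was SRB staining with absorbance at 562 nm.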

[2] = test system: A549; test: In vitro percent inhibition of A549, lung carcinoma; format: functional, Homo sapiens
[3] = test system: CAKI-1; test: In vitro growth inhibition of CAKI-1, Kidney carcinoma; format: functional, cell-based; details: Homo sapiens; method in brief: as §1
[4] = test system: KB; test: In vitro growth inhibition of KB, epidermoid carcinoma of the nasopharynx.; format: functional, cell-based; details: Homo sapiens; method in brief: as §1
[5] = test system: MCF7; test: In vitro growth inhibition of MCF-7, breast adenocarcinoma.; format: functional, cell-based; details: Homo sapiens; method in brief: as §1
[6] = test system: MCF7; test: In vitro percent inhibition of MCF-7, breast adenocarcinoma.; format: functional, Homo sapiens
[7] = test system: SK-MEL-2; test: In vitro growth inhibition of SK-MEL-2, malignant melanoma.; format: functional, cell-based; details: Homo sapiens; method in brief: as §1
[8] = biological target: T1, DNA topoisomerase II (Homo sapiens, UniProt P11388+Q02880); test: In vitro inhibitory activity at 100 uM against topoisomerase II measured as ATP-dependent unknotting of P4 DNA compared to enzyme and DNA control.; format: protein assay
[9] = biological target: Tubulin; format: protein-complex assay
[10] = test system: CAKI-1; test: (§2) In vitro percent inhibition of CAKI-1, Kidney carcinoma; format: functional, Homo sapiens; set-up: concentration or dose not given beside the values
[11] = biological target: T2, DNA topoisomerase 1 (Homo sapiens) (UniProt P11387); test: In vitro inhibitory activity at 100 uM against topoisomerase I measured as ATP-independent relaxation of supercoiled plasmid DNA compared to enzyme and DNA control.
T2 sequence (whole entry): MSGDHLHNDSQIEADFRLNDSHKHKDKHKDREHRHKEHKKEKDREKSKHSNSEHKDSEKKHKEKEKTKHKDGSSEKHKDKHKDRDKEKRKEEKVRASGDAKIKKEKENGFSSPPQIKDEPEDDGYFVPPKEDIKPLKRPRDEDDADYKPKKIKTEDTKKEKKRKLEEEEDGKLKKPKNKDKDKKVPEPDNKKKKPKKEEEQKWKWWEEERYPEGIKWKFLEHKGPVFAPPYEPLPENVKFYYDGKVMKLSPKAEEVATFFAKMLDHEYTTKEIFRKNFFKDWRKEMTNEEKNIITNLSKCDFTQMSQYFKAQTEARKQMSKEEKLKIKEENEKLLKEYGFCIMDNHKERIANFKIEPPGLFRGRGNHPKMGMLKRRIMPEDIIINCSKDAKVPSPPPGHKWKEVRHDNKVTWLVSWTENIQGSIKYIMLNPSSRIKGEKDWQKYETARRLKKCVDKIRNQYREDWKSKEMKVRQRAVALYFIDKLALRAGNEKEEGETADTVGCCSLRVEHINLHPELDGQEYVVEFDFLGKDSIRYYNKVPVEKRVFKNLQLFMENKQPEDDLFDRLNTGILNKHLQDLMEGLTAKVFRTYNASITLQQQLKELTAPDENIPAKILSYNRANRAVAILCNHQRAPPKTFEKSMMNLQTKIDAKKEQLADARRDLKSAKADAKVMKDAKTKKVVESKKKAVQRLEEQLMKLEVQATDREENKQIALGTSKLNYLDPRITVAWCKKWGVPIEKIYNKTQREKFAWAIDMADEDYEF

[12] = test system: A549; test: In vitro growth inhibition of A549, lung carcinoma.; format: functional, cell-based; details: Homo sapiens; method in brief: as §1
[13] = test system: CAKI-1; test: In vitro percent inhibition of CAKI-1, Kidney carcinoma; Range 12-38; format: functional, Homo sapiens
[14] = test system: MCF7; test: In vitro percent inhibition of MCF-7, breast adenocarcinoma.; Range 23-48; format: functional, Homo sapiens
[15] = test system: SK-MEL-2; test: In vitro percent inhibition of SK-MEL-2 cells, malignant melanoma.; Range 26-41; format: functional, Homo sapiens
[16] = test system: A549; test: In vitro percent inhibition of A549, lung carcinoma.; Range 18-43
[17] = biological target: T1, DNA topoisomerase II; test: In vitro activity against mammalian topoisomerase II measured as ATP-dependent unknotting of P4 DNA compared to enzyme and DNA control; format: protein assay
Method in brief: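 Topo II inhibition read as ATP-dependent unknotting of P4 DNA, compared with enzyme-only and DNA-only control reactions.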

[18] = biological target: Tubulin alpha chain (Sus scrofa, UniProt P02550); test: In vitro inhibition of mammalian tubulin polymerization by 50%; Inactive
[19] = test system: A549; test: In vitro percent inhibition of A549, lung carcinoma.; format: functional, Homo sapiens
[20] = test system: SK-MEL-2; test: In vitro percent inhibition of SK-MEL-2 cells, malignant melanoma.; format: functional, Homo sapiens; set-up: concentration or dose not given beside the values
[21] = test system: CAKI-1; test: as §2; format: functional, Homo sapiens
[22] = test system: KB; test: In vitro percent inhibition of KB, epidermoid carcinoma of the nasopharynx.; format: functional, Homo sapiens
[23] = test system: SK-MEL-2; test: In vitro percent inhibition of SK-MEL-2, malignant melanoma.; format: functional, Homo sapiens
[24] = test system: KB; test: In vitro epidermoid carcinoma of the nasopharynx; format: functional, Homo sapiens; method in brief: as §1
[25] = test system: KB; test: In vitro growth inhibition of KB, epidermoid carcinoma of the nasopharynx; format: functional, cell-based; details: Homo sapiens; method in brief: as §1

Tubulin alpha chain, sequence (P02550 whole entry, looked up): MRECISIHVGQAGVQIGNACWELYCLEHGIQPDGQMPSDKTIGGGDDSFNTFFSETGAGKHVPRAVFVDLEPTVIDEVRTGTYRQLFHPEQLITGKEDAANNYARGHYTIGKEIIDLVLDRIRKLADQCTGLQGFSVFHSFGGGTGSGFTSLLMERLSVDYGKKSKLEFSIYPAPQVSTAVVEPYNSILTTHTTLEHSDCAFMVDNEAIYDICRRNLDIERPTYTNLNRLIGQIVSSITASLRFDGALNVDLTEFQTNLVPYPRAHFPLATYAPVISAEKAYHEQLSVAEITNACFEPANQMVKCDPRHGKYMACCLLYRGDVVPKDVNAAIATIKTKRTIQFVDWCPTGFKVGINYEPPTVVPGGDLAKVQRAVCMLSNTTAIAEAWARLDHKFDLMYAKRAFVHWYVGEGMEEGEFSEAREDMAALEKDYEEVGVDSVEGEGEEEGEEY

| SMILES | EC50 [3] [µg/mL] | EC50 [4] [µg/mL] | EC50 [5] [µg/mL] | EC50 [7] [µg/mL] | inhibition [8] [%] | IC50 [9] [µM] | inhibition [11] [%] | also measured |
| --- | --- | --- | --- | --- | --- | --- | --- | --- |
| CSc1ccc2c(cc1=O)[C@@H](NC(=O)c1ccc([N+](=O)[O-])cc1)CCc1cc(OC(=O)C(C)C)c(OC(=O)C(C)C)c(OC(=O)C(C)C)c1-2 | > 27.6 | 25.5 (≈ 36.9 µM) | > 27.6 | 27.6 (≈ 40 µM) | 0 | > 40 | 0 | EC50 [1]: > 27.6 µg/mL; Inhibition [2]: 19%; Inhibition [6]: 43%; Inhibition [10]: 17% |
| CSc1ccc2c(cc1=O)[C@@H](NC(=O)c1ccc(F)cc1)CCc1cc(O)c(O)c(O)c1-2 | – | – | – | – | 100 | > 40 | 0 | – |
| CSc1ccc2c(cc1=O)[C@@H](NC(=O)c1ccc([N+](=O)[O-])cc1)CCc1cc(OC(C)=O)c(OC(C)=O)c(OC(C)=O)c1-2 | > 0.3 | 2.7 (≈ 4.45 µM) | > 0.15 | > 0.3 | 0 | > 40 | 0 | EC50 [12]: > 0.15 µg/mL; Inhibition [13]: 12%; Inhibition [14]: 23%; Inhibition [15]: 26%; Inhibition [16]: 18% |
| CSc1ccc2c(cc1=O)[C@@H](NC(=O)c1ccccc1[N+](=O)[O-])CCc1cc(O)c(O)c(O)c1-2 | – | – | – | – | 100 | > 40 | 0 | – |
| COc1c(O)c(O)cc2c1-c1ccc(SC)c(=O)cc1[C@@H](NC(C)=O)CC2 | – | – | – | – | – | – | – | IC50 [17]: 38 µM |
| CSc1ccc2c(cc1=O)[C@@H](NC(=O)c1ccc(CBr)cc1)CCc1cc(O)c(O)c(O)c1-2 | – | – | – | – | 100 | > 40 | 0 | – |
| COc1cc2c(c(OC)c1OC)-c1ccc(OC)c(=O)cc1[C@@H](NC(C)=O)CC2 [COLCHICINE] | 0.4 (≈ 1 µM) | 0.002 (≈ 0.00501 µM) | > 0.4 | 0.008 (≈ 0.02 µM) | – | – | – | EC50 [12]: 0.022 µg/mL (≈ 0.0551 µM) |
| CSc1ccc2c(cc1=O)[C@@H](NC(=O)c1ccc(NC(=O)C34CCC(C)(C(=O)O3)C4(C)C)cc1)CCc1cc(O)c(O)c(O)c1-2 (some centres not stated) | – | – | – | – | 0 | > 40 | 0 | – |
| CSc1ccc2c(cc1=O)[C@@H](NC(=O)c1cc([N+](=O)[O-])cc([N+](=O)[O-])c1)CCc1cc(O)c(O)c(O)c1-2 | – | – | – | – | 100 | > 40 | 0 | – |
| COc1cc([C@@H]2c3cc4c(cc3[C@@H](O[C@@H]3O[C@@H]5CO[C@@H](C)O[C@H]5[C@H](O)[C@H]3O)[C@H]3COC(=O)[C@H]23)OCO4)cc(OC)c1O [ETOPOSIDE] | – | – | – | – | – | – | – | IC50 [18]: Not Active |
| CSc1ccc2c(cc1=O)[C@@H](NC(=O)c1ccc([N+](=O)[O-])cc1)CCc1cc(O)c(O)c(O)c1-2 | > 9.6 | 7.7 (≈ 16 µM) | > 9.6 | > 9.6 | 100 | > 40 | < 100 | EC50 [12]: > 9.6 µg/mL; Inhibition [19]: 36%; Inhibition [6]: 38%; Inhibition [20]: 0%; Inhibition [10]: 20% |
| CSc1ccc2c(cc1=O)[C@@H](NC(=O)c1cccc([N+](=O)[O-])c1)CCc1cc(O)c(O)c(O)c1-2 | – | – | – | – | 100 | > 40 | 0 | – |
| Br.CSc1ccc2c(cc1=O)[C@@H](N)CCc1cc(O)c(O)c(O)c1-2 | > 13.2 | > 13.2 | > 13.2 | > 13.2 | 100 | – | 0 | EC50 [12]: > 13.2 µg/mL; Inhibition [19]: 0%; Inhibition [21]: 2%; Inhibition [22]: 0%; Inhibition [6]: 23%; Inhibition [23]: 0% |
| CCCCCC(=O)N[C@H]1CCc2cc(O)c(O)c(O)c2-c2ccc(SC)c(=O)cc21 | – | – | – | – | 100 | > 40 | 0 | – |
| CSc1ccc2c(cc1=O)[C@@H](NC(=O)c1cc(O)c(O)c(O)c1)CCc1cc(O)c(O)c(O)c1-2 | > 9.6 | 9.6 (≈ 19.9 µM) | 8.6 (≈ 17.8 µM) | > 9.6 | 100 | > 40 | 100 | EC50 [12]: > 9.6 µg/mL; Inhibition [19]: 30%; Inhibition [20]: 30%; Inhibition [10]: 29% |
| CSc1ccc2c(cc1=O)[C@@H](NC(=O)c1ccc(Cl)cc1)CCc1cc(O)c(O)c(O)c1-2 | – | – | – | – | 100 | > 40 | 0 | – |
| CSc1ccc2c(cc1=O)[C@@H](NC(=O)C13CC4CC(CC(C4)C1)C3)CCc1cc(O)c(O)c(O)c1-2 | – | – | – | – | 0 | > 40 | 0 | – |
| COc1cc2c(c(O)c1O)-c1ccc(SC)c(=O)cc1[C@@H](NC(C)=O)CC2 | – | – | – | – | – | – | – | IC50 [17]: > 150 µM |
| Br.CSc1ccc2c(cc1=O)[C@@H](NC(=O)c1ccc(N)cc1)CCc1cc(O)c(O)c(O)c1-2 | > 19.5 | 4.8 | 10.7 | > 19.5 | – | > 40 | – | EC50 [12]: 9.7 µg/mL; Inhibition [20]: 42%; Inhibition [10]: 37% |
| CSc1ccc2c(cc1=O)[C@@H](NC(=O)C13CCC(C)(C(=O)O1)C3(C)C)CCc1cc(O)c(O)c(O)c1-2 (some centres not stated) | – | – | – | – | 0 | > 40 | 0 | – |
| CSc1ccc2c(cc1=O)[C@@H](NC(C)=O)CCc1cc(O)c(O)c(O)c1-2 | – | – | 13.6 (≈ 36.4 µM) | – | – | – | – | Inhibition [24]: 0%; EC50 [25]: > 17.8 µg/mL; Inhibition [20]: 0%; IC50 [17]: 9 µM; Inhibition [10]: 22% |
| CSc1ccc2c(cc1=O)[C@@H](NC(=O)c1ccc(N)cc1)CCc1cc(O)c(O)c(O)c1-2 | – | – | – | – | 100 | – | 0 | – |
